Screening results: PubChem, The Scripps Research Institute Molecular Screening Center
This is a sample that favours compounds with a hit; in the whole collection about 2.4% have one here.
MC4R antag cAMP: MC4R antagonists of cAMP signaling, primary screen, cell-based, TR-FRET, antagonist arm of biased-ligand search. MC4R-expressing cells, MTII-stimulated cAMP, LANCE TR-FRET. Melanocortin receptor 4 (Homo sapiens), P32245. 360,000 tested, 0.48% active. inhibition, % at 6.5 µM. AID 540295, 2011;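 active = inhibition above its plate's cutoff, the mean of tested wells on that plate plus 3 SD, cut at about 29% in these data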
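Material: human MC4R-expressing U2OS cells. Probe or stimulus: Melanotan II challenge. Dosing: 6.5 µM single dose. Times: 30-min compound, 1-h challenge, 1-h detection, room temperature. Technique: TR-FRET with Eu-cAMP and labeled anti-cAMP, 671 nm. Replication: singlicate.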
MOR-DOR ag: agonists of OPRM1-OPRD1 heterodimerization, primary screen, cell-based, luminescence; 340,000 tested, 0.3% active; activation, % at 9.3 µM; cells; Mu-type opioid receptor (Homo sapiens) + Delta-type opioid receptor (Homo sapiens), …; AID 504326, 2011; in the data active = activation above about 18%
OPRM1-OPRD1 inv: inverse agonists of MOR-DOR heterodimerization, primary screen, cell-based, luminescence. cell-based MOR-DOR heterodimer luminescence, inverse agonism. 340,000 tested, 0.21% active. inhibition, % at 9.3 µM. Mu-type opioid receptor (Homo sapiens) + Delta-type opioid receptor (Homo sapiens), …; in the data active = inhibition above about 22%, passing the limit was not always enough
HTR5A ag: HTR5A agonists in luminescence cell assay, primary screen, counter-screen for OPRM1-OPRD1 heterodimer agonist project, full-deck HTS. 5-hydroxytryptamine receptor 5A (Homo sapiens), P47898. activation, % at 9.3 µM. cell-based. AID 504692, 2011. 340,000 tested, 0.61% active; in the data active = activation mostly above about 9.5%, no sharp cut-off; inactive = mostly below about 7.6%
HTR5A inv ag: HTR5A inverse agonists in luminescence cell assay, primary screen, counter-screen for OPRM1-OPRD1 heterodimer inverse agonist project, full-deck HTS; inhibition, % at 9.3 µM; HTR5A cell line, inverse agonism; 340,000 tested, 0.083% active; 5-hydroxytryptamine receptor 5A (Homo sapiens), P47898; AID 504634, 2011; in the data active = inhibition mostly above about 23%, no sharp cut-off; inactive = mostly below about 18%
MC4R barr agon: MC4R agonists recruiting beta-arrestin, primary screen, cell-based, luminescence, agonist arm of biased-ligand search; AID 540308, 2011; Melanocortin receptor 4 (Homo sapiens), P32245; U2OS MC4R beta-arrestin complementation; percent of melanotan II response, DMSO zero; activation, % at 8.9 µM; 360,000 tested, 0.98% active;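 active = activation above a per-plate cutoff, the mean activation of sample wells on that plate plus 3 SD, cut at about 8% in these data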
cAMP nonselect: nonselective cAMP signaling inhibitors, parental cells, counter-screen for MC4R biased antagonist project, cell-based, TR-FRET, U2OS, forskolin, triplicate; LANCE TR-FRET; 1,600 tested, 26% active; shares compounds with MC4R antag cAMP; inhibition, % at 6.5 µM; AID 602193, 2012;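 active = mean inhibition over triplicates above the low-control well mean plus 3 SD, set per campaign, cut at about 13% in these data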;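 note: signal is single emission at 671 nm which falls as cellular cAMP rises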
MC4R antag conf: MC4R cAMP antagonists, retest, confirmation, cell-based, TR-FRET; inhibition, % at 6.5 µM; 1,600 tested, 27% active; MC4R-expressing cells, MTII-stimulated cAMP; shares compounds with MC4R antag cAMP; in the data active = inhibition above about 29%
Of the large screens only hits and unclear results are named; the others gave an inactive call (follow-up assays come after a bar, where shown); ! = not confirmed by another sample.

COc1cc(C(=O)NCC(=O)N/N=C\C(C)=C/c2ccccc2)cc(OC)c1OC	MC4R antag cAMP 30 | cAMP nonselect inactive | MC4R antag conf inactive
CCc1cc(=O)oc2cc3oc(C)c(C)c3cc12	none
Cc1cccc(C)c1NC(=O)COC(=O)c1ccccc1Nc1ccccc1	none
COC(CNc1ncnc2c1cnn2C)OC	none
CCS(=O)(=O)c1ncc(Cl)c(C(=O)Nc2ccc(S(=O)(=O)N(C)c3ccccc3)cc2)n1	MC4R antag cAMP 51.9 | cAMP nonselect inactive | MC4R antag conf 35.7
OCC1(CCCc2ccccc2)CCN(C2CCSCC2)CC1	none
Cc1cccc(NC(=O)NNC(=O)CCc2ccccc2)c1	none
Cc1ccc(-c2cc(C(=O)O)c3cc(Br)ccc3n2)s1	MC4R antag cAMP 36 | cAMP nonselect 16 | MC4R antag conf 31!
CC(=O)c1ccc(S(=O)(=O)N2CCN(C(=O)CSc3ccc(C)c(C)c3)CC2)cc1	MC4R antag cAMP 35 | cAMP nonselect inactive | MC4R antag conf inactive
CN(C)CCCN1C(=O)C(O)=C(C(=O)c2cc3ccccc3o2)C1c1ccccn1 (stereo unspecified)	MC4R antag cAMP 33 | cAMP nonselect inactive | MC4R antag conf inactive
O=C(COC(=O)c1ccc(S(=O)(=O)N2CCCC2)cc1)Nc1ccccc1Cl	none (no result: MOR-DOR ag, OPRM1-OPRD1 inv, HTR5A ag, HTR5A inv ag)
CCOC(=O)c1cnc(-n2[nH]c(C)cc2=O)[nH]c1=O	MC4R antag cAMP 30 (no result: MOR-DOR ag, OPRM1-OPRD1 inv, HTR5A ag, HTR5A inv ag) | cAMP nonselect inactive | MC4R antag conf inactive
CCN(CC)C(CNC(=O)CSc1nnnn1-c1ccc(C)c(C)c1)c1ccco1 (stereo unspecified)	none
Cc1cc(NC(=O)c2ccco2)c(=O)n(Cc2cccc(C(F)(F)F)c2)c1	none
Cc1nc2ccc(NS(=O)(=O)c3ccc4c(c3)OCCO4)cc2s1	none
O=C(CN1C(=O)/C(=C/c2ccc(Cl)cc2)SC1=S)NC1C=CS(=O)(=O)C1 (stereo unspecified)	none
O=C(Nc1cccc(NC(=O)c2ccc(Br)o2)c1)c1ccccc1	MC4R antag cAMP 34.4 | cAMP nonselect inactive | MC4R antag conf inactive
Cc1cccn2c(=O)c3cc(C(=O)NC4CCCC4)c(=N)n(C4CCCCC4)c3nc12	none
O=[N+]([O-])c1cc(S(=O)(=O)C(F)(F)F)ccc1Sc1nc2ccccc2s1	MC4R antag cAMP 56 | cAMP nonselect inactive | MC4R antag conf 43
O=C(OCc1c(F)cccc1Cl)c1cnc(Cl)c(Cl)c1	MC4R antag cAMP 34 | cAMP nonselect 17 | MC4R antag conf 43
COc1ccc(-c2ccc(CCC(=O)O)n2CC(=O)Nc2ccccc2C)cc1	MC4R antag cAMP 31 | cAMP nonselect inactive | MC4R antag conf inactive
O=Nc1c(O)n(Cc2ccc(Cl)cc2)c2ccccc12	none
CCc1ccc(N(CC(=O)NCc2ccco2)C(=O)CCC(=O)Nc2ccccn2)cc1	none
COc1ccc(OCC(=O)Nc2ccc3nc(C)sc3c2)cc1	none
COC(=O)c1ccc(SCC(=O)NC2CCCC2)c([N+](=O)[O-])c1	none
COc1ccc(-c2ccc3c(N)c(C(=O)c4cccc(OC)c4)sc3n2)cc1	none
CN1CCc2c(sc(/N=C/c3cc(Cl)ccc3O)c2C#N)C1	MC4R antag cAMP 39.1 | cAMP nonselect inactive | MC4R antag conf inactive
Brc1ccc(-c2nn3c(-c4ccco4)nnc3s2)o1	MC4R antag cAMP 44.5 | cAMP nonselect 26.0 | MC4R antag conf 38.6
Cc1cccc(NC(=O)Nc2ccc(Oc3c(F)c(F)c(F)c(F)c3F)cc2)c1	none
Cc1cccc(-n2c(C)c(C)c3c(N)ncnc32)c1	none
CCn1cc(CCC(=O)NCc2cccc(OC)c2OC)c2ccccc21	MC4R antag cAMP 31 | cAMP nonselect inactive | MC4R antag conf inactive
O=c1oc2cc(O)c(Cl)cc2c2ccccc12	MC4R antag cAMP 56 | cAMP nonselect 41 | MC4R antag conf 64
Cc1ccc(/C=C2/Sc3ccc(C(=O)N4CCN(C)CC4)cc3NC2=O)cc1	none
O=S(=O)(c1ccc(Br)c2nsnc12)N1CCOCC1	MC4R antag cAMP 29.9 | cAMP nonselect inactive | MC4R antag conf inactive
C[C@@H]1CN([C@H](C)CO)C(=O)c2cc(Br)cnc2O[C@@H]1CN(C)C(=O)CC1CC1	none (no result: MOR-DOR ag, OPRM1-OPRD1 inv, HTR5A ag, HTR5A inv ag)
CC(=O)Nc1nc(C2CC2)cc(-c2ccccc2)c1C#N	MC4R antag cAMP 35.4 | cAMP nonselect inactive | MC4R antag conf inactive
CCn1c(SCC(=O)N2CCCCCC2)nc2c(c1=O)SCC2	none
COc1ccc(/C=C/CN2CCCC(CO)(Cc3cccc(Cl)c3)C2)cc1 (stereo unspecified)	none
COC(=O)c1ccc(/C=C/C(=O)OCC(=O)Nc2sccc2C(N)=O)cc1	MC4R antag cAMP 35.8 | cAMP nonselect 14.9 | MC4R antag conf 29.5
CC(=O)c1sc(-c2ccccc2)cc1NS(=O)(=O)c1ccc(C)cc1	MC4R antag cAMP 35.5 | cAMP nonselect 32.4 | MC4R antag conf 56.9
O=C(Nc1nc2cc(Cl)ccc2s1)C1CCCN(S(=O)(=O)c2cccc3cccnc23)C1 (stereo unspecified)	MC4R antag cAMP 29 | cAMP nonselect inactive | MC4R antag conf inactive
O=C(c1ccncc1)N1CCN(c2cc(-c3ccccc3)nc3cc(-c4cccc(Cl)c4)nn23)CC1	none (no result: MOR-DOR ag, OPRM1-OPRD1 inv, HTR5A ag, HTR5A inv ag)
O=C(CN1C(=O)c2cccc([N+](=O)[O-])c2C1=O)N1CCN(c2ccc(F)cc2)CC1	MC4R antag cAMP 34 | cAMP nonselect 27 | MC4R antag conf 43
Fc1ccccc1N1CC(c2ccccc2)C(c2cccs2)=N1 (stereo unspecified)	none
CC(C)c1ccc(Nc2nnc(SC3CCOC3=O)s2)cc1 (stereo unspecified)	MC4R antag cAMP 31 | cAMP nonselect 41 | MC4R antag conf 33
COc1cc(NC(=O)COC(=O)CNS(=O)(=O)c2ccc(F)c(F)c2F)cc(OC)c1	none
